Experiment [1] addresses T1, Mineralocorticoid receptor (Rattus norvegicus) (UniProt P22199).
T1 sequence (whole entry): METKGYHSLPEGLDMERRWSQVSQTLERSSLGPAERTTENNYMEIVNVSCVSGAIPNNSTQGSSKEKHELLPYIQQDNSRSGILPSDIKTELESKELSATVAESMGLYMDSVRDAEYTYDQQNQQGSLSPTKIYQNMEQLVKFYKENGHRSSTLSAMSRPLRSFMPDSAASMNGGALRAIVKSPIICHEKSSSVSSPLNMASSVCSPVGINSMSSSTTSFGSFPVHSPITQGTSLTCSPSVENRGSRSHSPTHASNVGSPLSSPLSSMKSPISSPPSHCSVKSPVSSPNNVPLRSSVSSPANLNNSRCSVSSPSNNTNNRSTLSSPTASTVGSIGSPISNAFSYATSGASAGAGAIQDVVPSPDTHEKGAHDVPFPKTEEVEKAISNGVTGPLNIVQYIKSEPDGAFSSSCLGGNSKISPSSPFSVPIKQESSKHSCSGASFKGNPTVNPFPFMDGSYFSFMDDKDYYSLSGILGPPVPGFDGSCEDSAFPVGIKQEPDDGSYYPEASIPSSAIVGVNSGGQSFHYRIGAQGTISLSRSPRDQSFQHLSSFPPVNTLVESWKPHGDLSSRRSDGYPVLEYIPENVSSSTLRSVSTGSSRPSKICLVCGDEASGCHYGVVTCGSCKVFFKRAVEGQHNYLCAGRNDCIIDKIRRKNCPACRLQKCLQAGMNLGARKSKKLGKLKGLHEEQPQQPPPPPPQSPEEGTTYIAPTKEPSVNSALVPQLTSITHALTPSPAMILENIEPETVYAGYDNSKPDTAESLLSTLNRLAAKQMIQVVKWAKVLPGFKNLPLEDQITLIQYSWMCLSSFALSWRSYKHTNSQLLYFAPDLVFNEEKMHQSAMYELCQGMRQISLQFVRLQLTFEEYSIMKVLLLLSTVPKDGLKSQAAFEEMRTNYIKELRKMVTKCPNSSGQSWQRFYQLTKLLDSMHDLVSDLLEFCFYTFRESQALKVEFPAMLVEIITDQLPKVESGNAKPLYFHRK
The experiment in a line: Ratio of [3H]aldosterone binding with 8*10e-8 M aldosterone to [3H]aldosterone binding with 8*10e-8 M competitor at Mineralocorticoid receptor. In outline:
(§1)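 Competition binding against [3H]aldosterone at the mineralocorticoid steroid-receptor complex. Each spirolactone competitor was tested at 8 × 10^-8 M, with unlabeled aldosterone at the same concentration as reference. Incubation ran 40 min at 25 °C. Labeled aldosterone still receptor-bound afterwards was measured, and binding affinity was expressed relative to aldosterone.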

In experiment [2] the target is T1, Mineralocorticoid receptor (Rattus norvegicus). The experiment in a line: Displacement of [3H]aldosterone from mineralocorticoid receptor. In a few lines: as §1
In general terms: Loss of bound radioactivity is the signal in a displacement assay; it reports binding, not function.

In the case of `CC12CCC(=O)C=C1[C@@H]1C[C@@H]1C1C2CCC2(C)C1CCC21CCC(=O)O1` (some centres undefined), the Relative binding affinity in experiment [1] turned out to be 0.25. In experiment [2], the Binding was 31.7%.

Regarding `C[C@]12CCC(=O)C=C1CC[C@@H]1[C@@H]2[C@@H](O)C[C@]2(C=O)[C@@H](C(=O)CO)CC[C@@H]12`, the Relative binding affinity in experiment [1] was determined as 1. Besides, the Binding in experiment [2] turned out to be 7.8%.

With `CC(=O)S[C@@H]1CC2=CC(=O)CC[C@]2(C)[C@H]2CC[C@@]3(C)[C@@H](CC[C@@]34CCC(=O)O4)[C@H]12`, the Relative binding affinity in experiment [1] worked out at 0.24. The Binding in experiment [2] was found to be 32.2%.

Regarding `CC12C=CC(=O)C=C1[C@H]1CC1C1C2CCC2(C)C1CCC21CCC(=O)O1` (some centres undefined), in experiment [1], the Relative binding affinity came out at 0.1. This molecule yielded a Binding in experiment [2] of 77%.

Turning to `CC12C=CC(=O)C=C1[C@H]1C[C@H]1C1C2CCC2(C)C1CCC21CCC(=O)O1` (some centres undefined), in experiment [1], the Relative binding affinity is 0.15. In addition, in experiment [2], the Binding turned out to be 53%.

`CC12C(=CC(=O)C3CC31)[C@H]1CC1C1C2CCC2(C)C1CCC21CCC(=O)O1` (some centres undefined): in experiment [1], the Relative binding affinity was 0.1. In experiment [2], this molecule returned a Binding of 77.6%.

For the molecule `C[C@]12CCC(=O)C=C1C=C[C@@H]1[C@@H]2CC[C@@]2(C)[C@H]1CC[C@@]21CCC(=O)O1`, the Relative binding affinity in experiment [1] worked out at 0.13. The molecule further came in with a Binding in experiment [2] of 60%.

Turning to `C[C@]12C=CC(=O)C=C1CCC1C2CC[C@@]2(C)C1CC[C@@]21CCC(=O)O1` (some centres undefined), in experiment [1], the Relative binding affinity came to 0.15. This molecule registered a Binding in experiment [2] of 53.5%.

For `CC12CCC(=O)C=C1[C@H]1C[C@H]1C1C2CCC2(C)C1CCC21CCC(=O)O1` (some centres undefined), the Relative binding affinity in experiment [1] was determined as 0.12. Further, the Binding in experiment [2] turned out to be 66%.

Turning to `C[C@]12CCC(=O)C=C1CC[C@@H]1[C@@H]2CC[C@@]2(C)[C@H]1CC[C@@]21CCC(=O)O1`, the Relative binding affinity in experiment [1] is 0.22. In addition, the Binding in experiment [2] turned out to be 36%.

As to `CC12C(=CC(=O)C3CC31)[C@@H]1C[C@@H]1C1C2CCC2(C)C1CCC21CCC(=O)O1` (some centres undefined), the Relative binding affinity in experiment [1] stood at 0.14. For the same molecule, the Binding in experiment [2] was found to be 55%.

Take `CC12C=CC(=O)C=C1C=CC1C2CCC2(C)C1CCC21CCC(=O)O1` (centres undefined): the Relative binding affinity in experiment [1] was 0.1. This molecule gave a Binding in experiment [2] of 76.6%.

The record behind these values is ChEMBL document CHEMBL1121702, “A structure-activity relationship study of spirolactones. Contribution of the cyclopropane ring to antimineralocorticoid activity” (J Med Chem, 1981).
